Published values from different studies.
Compare with care: the assays were run in different laboratories.
PIK3CA: Phosphatidylinositol 4,5-bisphosphate 3-kinase catalytic subunit alpha isoform (PIK3CA, Homo sapiens, UniProt P42336)
PIK3CA Q546K: Phosphatidylinositol 4,5-bisphosphate 3-kinase catalytic subunit alpha isoform (PIK3CA, Homo sapiens, UniProt P42336, Q546K)
PIK3CA E545K: Phosphatidylinositol 4,5-bisphosphate 3-kinase catalytic subunit alpha isoform (PIK3CA, Homo sapiens, UniProt P42336, E545K)
PIK3CA M1043I: Phosphatidylinositol 4,5-bisphosphate 3-kinase catalytic subunit alpha isoform (PIK3CA, Homo sapiens, UniProt P42336, M1043I)
PIK3CA I800L: Phosphatidylinositol 4,5-bisphosphate 3-kinase catalytic subunit alpha isoform (PIK3CA, Homo sapiens, UniProt P42336, I800L)
PIK3CA E542K: Phosphatidylinositol 4,5-bisphosphate 3-kinase catalytic subunit alpha isoform (PIK3CA, Homo sapiens, UniProt P42336, E542K)
PIK3CA H1047L: Phosphatidylinositol 4,5-bisphosphate 3-kinase catalytic subunit alpha isoform (PIK3CA, Homo sapiens, UniProt P42336, H1047L)
PIK3CA C420R: Phosphatidylinositol 4,5-bisphosphate 3-kinase catalytic subunit alpha isoform (PIK3CA, Homo sapiens, UniProt P42336, C420R)
PIK3CA H1047Y: Phosphatidylinositol 4,5-bisphosphate 3-kinase catalytic subunit alpha isoform (PIK3CA, Homo sapiens, UniProt P42336, H1047Y)

| Structure (SMILES) | target | effect on | technique | concentration | remaining binding [%] |
| --- | --- | --- | --- | --- | --- |
| O=C(NCCCN1CCOCC1)c1ccc(Nc2ncc(Cl)c(-c3ccc(Cl)s3)n2)cc1 | PIK3CA | binding | competition with immobilised ligand | 1 µM | 100 |
| C=CC(=O)N1CCC(C(=O)NCC(=O)N2CCN(c3nc(-c4cnc(N)nc4C(F)F)nc(N4CCOCC4)n3)CC2)CC1 | PIK3CA Q546K | binding | competition with immobilised ligand | 1 µM | 0 |
| CN(c1nccc(-c2cnn3ncccc23)n1)C1CC1 | PIK3CA E545K | binding |  | 1 µM | 100 |
| CN([C@@H]1CCc2c(CC(=O)O)c3cc(S(C)(=O)=O)ccc3n2C1)S(=O)(=O)c1ccc(F)cc1 | PIK3CA Q546K | cell-free assay | competition with immobilised ligand | 1 µM | 100 |
| COc1cnc(Nc2cccc(S(N)(=O)=O)c2)nc1N1CCN(c2ccccc2)C(=O)C1 | PIK3CA | binding | competition with immobilised ligand | 1 µM | 100 |
| COc1ncc2cc3ccccc3nc2c1C#N | PIK3CA E545K | cell-free assay | competition with immobilised ligand | 5 µM | 100 |
| C[C@@H]1CCN(c2nccc(-c3cnn4ncccc34)n2)C1 | PIK3CA M1043I | binding |  | 1 µM | 98 |
| Cc1cc(-c2cc(C(F)(F)F)ccc2O[C@H]2C[C@@]2(CNS(=O)(=O)c2ccc([N+](=O)[O-])cc2)c2ccc(F)cc2F)[nH]n1 | PIK3CA M1043I | cell-free assay | competition with immobilised ligand | 0.3 µM | 8.1 |
| CN(C)c1nccc(-c2cnc3ncccn23)n1 | PIK3CA I800L | binding |  | 1 µM | 63 |
| CCN1CCN(Cc2ccc(C(=O)Nc3ccc(C)c(Oc4ccc5c(c4)CC(=O)N5)c3)cc2C(F)(F)F)CC1 | PIK3CA E542K | binding | competition with immobilised ligand | 1 µM | 100 |
| O=C(N1CCS(=O)(=O)CC1)N1C[C@H](c2ccc(OC(F)(F)F)cc2)C[C@H](c2nc(C3CC3)no2)C1 | PIK3CA Q546K | cell-free assay | competition with immobilised ligand | 1 µM | 83 |
| O=C(c1ccc(Nc2ncc(Cl)c(-c3cc4ccccc4s3)n2)cc1)N1CCC(N2CCCC2)CC1 | PIK3CA H1047L | binding | competition with immobilised ligand | 1 µM | 80 |
| CN1CCN(c2ccc(Nc3nccc(-c4cccc([N+](=O)[O-])c4)n3)cc2C(F)(F)F)CC1 | PIK3CA C420R | binding |  | 10 µM | 53 |
| CCc1ccccc1C(=O)Nc1n[nH]c2c(C)c(F)c(C3C(C#N)=C(C)N(C)C(C)=C3C#N)cc12 | PIK3CA H1047Y | cell-free assay | competition with immobilised ligand | 1 µM | 77 |
| CNC(=O)[C@@H]1CC[C@@H](n2c(-c3ccc4cnccc4c3)nc3ccc(C(=O)NCc4cccc(C(N)=O)c4)cc32)C1 | PIK3CA | binding | competition with immobilised ligand | 1 µM | 100 |
| O=C(NCC1CCOCC1)c1n[nH]cc1NC(=O)c1c(F)cccc1F | Phosphatidylinositol 4,5-bisphosphate 3-kinase catalytic subunit alpha isoform (PIK3CA, Homo sapiens, UniProt P42336, E545A) | binding | competition with immobilised ligand | 1 µM | 100 |
| CN1CCN(c2ccc(Nc3nccc(-c4ccccc4)n3)cc2C(F)(F)F)CC1 | PIK3CA H1047Y | binding |  | 10 µM | 90 |
| CCCOc1ccc([C@H]2[C@H](C(=O)O)[C@@H](c3ccc4c(c3)OCO4)CN2CC(=O)Nc2c(CC)cccc2CC)cc1 | PIK3CA I800L | cell-free assay | competition with immobilised ligand | 1 µM | 81 |
| O=C(NCCCN1CCOCC1)c1ccc(Nc2nccc(-c3cc4ccccc4s3)n2)cc1 | PIK3CA H1047L | binding | competition with immobilised ligand | 1 µM | 90 |

| Structure (SMILES) | target | effect on | technique | concentration | remaining binding [%] |
| --- | --- | --- | --- | --- | --- |
| O=C(Nc1c[nH]nc1C(=O)NC1CCNCC1)c1cc(F)cc(F)c1 | PIK3CA | binding | competition with immobilised ligand | 1 µM | 100 |
| COc1ccnn2ncc(-c3ccnc(N(C)C)n3)c12 | PIK3CA E542K | binding |  | 1 µM | 95 |
| O=C(c1ccc(Nc2ncc(Cl)c(-c3ccc(Cl)s3)n2)cc1)N1CCC(N2CCCC2)CC1 | PIK3CA E542K | binding | competition with immobilised ligand | 1 µM | 100 |
| COc1cnc(Nc2cccc(S(N)(=O)=O)c2)nc1N1CCN(c2ccccc2)CC1 | PIK3CA E542K | binding | competition with immobilised ligand | 1 µM | 93 |
| C[C@@H](c1ccc(-n2cnc3c(N)ncnc32)cc1)N1CCc2nn(C)c(Cc3ccccc3)c2C1=O | PIK3CA H1047L | binding | competition with immobilised ligand | 0.1 µM | 63 |
| CC1CCCN1c1nccc(-c2cnn3ncccc23)n1 (stereo not shown) | PIK3CA E542K | binding |  | 1 µM | 43 |
| Cc1c(-c2ccccc2)oc2c(C(=O)OCCN3CCCCC3)cccc2c1=O | PIK3CA | cell-free assay | competition with immobilised ligand | 10 µM | 100 |
| COCCOc1nc(-c2ccc(Cl)nc2)nc2c1CN(C(=O)c1ncn3ccccc13)CC2 | PIK3CA M1043I | cell-free assay | competition with immobilised ligand | 0.1 µM | 88 |
| CN(CCCC(F)(F)F)c1nccc(-c2cnn3ncccc23)n1 | PIK3CA M1043I | binding |  | 1 µM | 100 |
| O=C(c1ccc(Nc2nccc(-c3cc4ccccc4s3)n2)cc1)N1CCC(N2CCCC2)CC1 | PIK3CA M1043I | binding | competition with immobilised ligand | 1 µM | 81 |
| N[C@@H]1CCN(c2nccc(-c3cnn4ncccc34)n2)C1 | PIK3CA H1047Y | binding |  | 1 µM | 91 |
| c1ccc(N2CCN(Cc3nc4ccccc4[nH]3)CC2)nc1 | PIK3CA Q546K | cell-free assay | competition with immobilised ligand | 1 µM | 100 |
| CN(C)c1nccc(-c2cnn3ncccc23)n1 | PIK3CA E545K | binding |  | 1 µM | 83 |
| c1cncc(-c2cccc(Nc3nccc(NC4CCCCC4)n3)c2)c1 | PIK3CA E545K | binding | competition with immobilised ligand | 10 µM | 94 |
| FC(F)(F)c1ccc2c(c1)nc(-c1cccnc1)n2C1CC1 | PIK3CA C420R | cell-free assay | competition with immobilised ligand | 1 µM | 92 |
| Cc1cnc(Nc2ccc(C(=O)N3CCC(N4CCCC4)CC3)cc2)nc1-c1cc2ccccc2s1 | PIK3CA H1047Y | binding | competition with immobilised ligand | 1 µM | 65 |
| Nc1ncc2c(n1)-c1c([nH]c3ccc(C#CC4CC4)cc13)CCCC2 | PIK3CA I800L | binding | competition with immobilised ligand | 1 µM | 81 |
| CS(=O)(=O)N1CCCC(NC(=O)[C@H](CCC2CCCCC2)NC(=O)c2ccc(CNc3ncnc4c3nnn4-c3ccccc3)cc2)C1 (stereo partly shown) | PIK3CA E545K | cell-free assay | competition with immobilised ligand | 0.1 µM | 53 |
